Converted amounts (≈) assume the structure as drawn.
What was measured:
[1] = target: Glutamate NMDA receptor; Grin1/Grin2c (Rattus norvegicus) (UniProt P35439+Q00961); assay: Positive allosteric modulation of recombinant rat GluN1a/GluN2C receptor expressed in Xenopus laevis oocytes assessed as increase in glycine/L-glutamate-induced channel current at 30 uM by two-electrode voltage clamp method relative to control; format: cell-based
Summary of the method: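 Oocytes expressing rat GluN1/GluN2C or GluN2D, held at −40 mV in HEPES-buffered Ba2+ solution, pH 7.4, 23 °C. Current given as percent of agonist-alone response. Doubling concentration is the concentration giving 2-fold response; reported as […] log. 6–19 oocytes from 2–3 frogs.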

[2] = target: Glutamate NMDA receptor; Grin1/Grin2c (Rattus norvegicus, UniProt P35439+Q00961)
[3] = target: Ionotropic glutamate receptor NMDA 1/2D (Rattus norvegicus, UniProt P35439+Q62645)
[4] = target: Glutamate NMDA receptor; Grin1/Grin2b (Rattus norvegicus, UniProt P35439+Q00960); assay: Positive allosteric modulation of recombinant rat GluN1a/GluN2B receptor expressed in Xenopus laevis oocytes assessed as increase in glycine/L-glutamate-induced channel current at 10 to 30 uM by two-electrode voltage clamp method relative to control; format: cell-based
Chain of Glutamate NMDA receptor; Grin1/Grin2b (Q00960 whole entry, other chains not shown): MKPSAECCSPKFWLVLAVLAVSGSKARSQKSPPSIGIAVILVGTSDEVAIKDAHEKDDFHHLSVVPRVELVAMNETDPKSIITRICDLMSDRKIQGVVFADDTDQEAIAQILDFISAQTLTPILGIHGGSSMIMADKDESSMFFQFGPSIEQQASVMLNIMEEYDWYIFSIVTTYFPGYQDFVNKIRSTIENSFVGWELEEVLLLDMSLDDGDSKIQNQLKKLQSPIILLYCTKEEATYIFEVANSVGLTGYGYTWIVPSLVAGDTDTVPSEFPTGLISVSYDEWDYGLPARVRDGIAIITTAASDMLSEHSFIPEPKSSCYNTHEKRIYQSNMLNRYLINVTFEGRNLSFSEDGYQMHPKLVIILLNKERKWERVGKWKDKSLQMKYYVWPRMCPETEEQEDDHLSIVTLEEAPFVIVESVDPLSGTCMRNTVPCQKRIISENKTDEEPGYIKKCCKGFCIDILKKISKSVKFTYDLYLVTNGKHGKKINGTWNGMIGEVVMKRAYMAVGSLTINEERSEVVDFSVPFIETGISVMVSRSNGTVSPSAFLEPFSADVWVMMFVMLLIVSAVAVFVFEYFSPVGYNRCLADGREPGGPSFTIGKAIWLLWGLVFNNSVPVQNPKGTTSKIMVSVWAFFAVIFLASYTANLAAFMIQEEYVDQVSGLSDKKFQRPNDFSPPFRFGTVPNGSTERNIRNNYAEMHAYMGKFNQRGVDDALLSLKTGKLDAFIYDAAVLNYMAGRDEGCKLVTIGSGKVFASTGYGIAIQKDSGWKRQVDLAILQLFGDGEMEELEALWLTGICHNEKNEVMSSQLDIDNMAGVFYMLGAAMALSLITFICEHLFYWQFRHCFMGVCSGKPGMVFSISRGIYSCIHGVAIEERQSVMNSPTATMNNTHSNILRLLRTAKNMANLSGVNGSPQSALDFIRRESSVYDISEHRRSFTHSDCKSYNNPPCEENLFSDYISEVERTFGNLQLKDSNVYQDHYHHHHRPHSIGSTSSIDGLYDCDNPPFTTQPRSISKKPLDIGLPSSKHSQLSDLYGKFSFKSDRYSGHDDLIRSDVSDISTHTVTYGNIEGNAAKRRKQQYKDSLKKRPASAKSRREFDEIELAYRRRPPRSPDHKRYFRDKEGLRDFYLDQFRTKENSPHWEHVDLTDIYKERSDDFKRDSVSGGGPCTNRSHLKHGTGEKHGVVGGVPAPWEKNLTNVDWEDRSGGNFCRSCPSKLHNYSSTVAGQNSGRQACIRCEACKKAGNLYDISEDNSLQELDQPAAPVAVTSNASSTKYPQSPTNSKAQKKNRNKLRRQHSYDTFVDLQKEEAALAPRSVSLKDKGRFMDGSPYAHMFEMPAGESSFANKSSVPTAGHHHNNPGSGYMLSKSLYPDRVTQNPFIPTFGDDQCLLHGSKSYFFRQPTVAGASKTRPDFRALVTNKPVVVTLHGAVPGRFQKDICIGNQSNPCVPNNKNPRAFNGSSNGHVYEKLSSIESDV
Summary of the method: (§1)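 TEVC at −40 mV, 23 °C, in 90 NaCl/1 KCl/0.5 BaCl/0.005 EDTA/10 HEPES (mM), pH 7.4. Oocytes expressed rat GluN1/GluN2A or GluN1/GluN2B. […] Some GluN2A oocytes were BAPTA-loaded. 4–17 oocytes from 1–3 frogs.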

[5] = target: Ionotropic glutamate receptor NMDA 1/2D (Rattus norvegicus) (UniProt P35439+Q62645); assay: Positive allosteric modulation of recombinant rat GluN1a/GluN2D receptor expressed in Xenopus laevis oocytes assessed as increase in glycine/L-glutamate-induced channel current at 30 uM by two-electrode voltage clamp method relative to control; format: cell-based
Summary of the method: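 Oocytes expressing rat GluN1/GluN2C or GluN2D, held at −40 mV in HEPES-buffered Ba2+ solution, pH 7.4, 23 °C. […] Current given as percent of agonist-alone response. […] Doubling concentration is the concentration giving 2-fold response; reported as […] log. 6–19 oocytes from 2–3 frogs.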

[6] = target: Glutamate NMDA receptor; Grin1/Grin2a (Rattus norvegicus, UniProt P35439+Q00959); assay: Positive allosteric modulation of recombinant rat GluN1a/GluN2A receptor expressed in Xenopus laevis oocytes assessed as increase in glycine/L-glutamate-induced channel current at 10 to 30 uM by two-electrode voltage clamp method relative to control; format: cell-based; summary of the method: as §1
Chain of Glutamate NMDA receptor; Grin1/Grin2a (Q00959 whole entry, other chains not shown): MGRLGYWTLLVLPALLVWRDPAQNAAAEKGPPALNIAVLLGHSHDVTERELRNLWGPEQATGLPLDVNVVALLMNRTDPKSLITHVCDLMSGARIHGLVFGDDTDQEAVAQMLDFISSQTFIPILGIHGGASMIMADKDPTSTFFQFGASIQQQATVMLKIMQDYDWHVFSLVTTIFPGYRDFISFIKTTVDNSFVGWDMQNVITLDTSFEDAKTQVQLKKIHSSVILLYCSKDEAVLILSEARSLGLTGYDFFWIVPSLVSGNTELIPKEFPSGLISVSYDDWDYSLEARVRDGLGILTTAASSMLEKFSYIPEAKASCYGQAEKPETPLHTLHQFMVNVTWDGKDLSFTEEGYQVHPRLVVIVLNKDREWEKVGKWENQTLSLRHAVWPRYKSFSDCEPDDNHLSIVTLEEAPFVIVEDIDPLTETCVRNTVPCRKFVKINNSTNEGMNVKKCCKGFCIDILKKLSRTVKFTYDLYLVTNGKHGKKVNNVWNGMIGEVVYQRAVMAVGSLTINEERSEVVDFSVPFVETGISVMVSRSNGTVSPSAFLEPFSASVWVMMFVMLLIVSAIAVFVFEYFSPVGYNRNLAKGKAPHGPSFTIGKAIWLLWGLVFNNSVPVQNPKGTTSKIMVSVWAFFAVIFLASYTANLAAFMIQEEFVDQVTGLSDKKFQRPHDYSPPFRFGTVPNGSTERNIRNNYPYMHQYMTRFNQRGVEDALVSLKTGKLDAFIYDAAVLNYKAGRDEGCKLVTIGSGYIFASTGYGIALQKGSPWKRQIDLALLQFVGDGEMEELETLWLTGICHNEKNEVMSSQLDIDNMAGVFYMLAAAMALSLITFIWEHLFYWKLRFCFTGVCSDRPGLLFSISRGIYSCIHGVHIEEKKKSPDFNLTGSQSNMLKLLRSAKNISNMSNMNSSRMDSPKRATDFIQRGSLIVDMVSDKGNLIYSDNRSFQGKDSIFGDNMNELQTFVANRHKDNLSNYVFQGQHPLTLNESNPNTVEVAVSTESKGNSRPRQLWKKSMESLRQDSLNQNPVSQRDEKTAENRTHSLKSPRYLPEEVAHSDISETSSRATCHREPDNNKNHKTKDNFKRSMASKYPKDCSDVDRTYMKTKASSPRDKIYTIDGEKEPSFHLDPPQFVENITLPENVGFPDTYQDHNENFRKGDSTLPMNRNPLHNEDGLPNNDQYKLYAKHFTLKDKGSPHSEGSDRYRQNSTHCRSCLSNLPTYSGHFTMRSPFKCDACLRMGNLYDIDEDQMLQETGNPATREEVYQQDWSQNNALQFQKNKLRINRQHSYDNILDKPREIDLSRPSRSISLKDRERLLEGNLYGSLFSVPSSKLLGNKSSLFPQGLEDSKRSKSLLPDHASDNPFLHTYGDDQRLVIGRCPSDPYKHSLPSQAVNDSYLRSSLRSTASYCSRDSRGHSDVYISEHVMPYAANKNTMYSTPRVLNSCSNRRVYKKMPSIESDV

[7] = Aqueous solubility of the compound at pH 7.4 after 30 mins by nephelometric analysis; format: physicochemical; conditions: buffer

| SMILES | %max [1] [%] | EC50 [2] [µM] | EC50 [3] [µM] | Activity [4] | %max [5] [%] | Activity [6] | solubility kinetic at 0.5 h [7] [µM] |
| --- | --- | --- | --- | --- | --- | --- | --- |
| COc1ccc(OCC2c3ccc(OC(C)C)cc3CC(=O)N2Cc2cccc(F)c2)cc1 (stereo not drawn) | 320 | 1 | 2 | 130% | 330 | 130% |  |
| COc1ccc(OCC2c3ccc(OC)cc3CC(=O)N2Cc2c[nH]nn2)cc1 (stereo not drawn) | 110 |  |  | Not Active | 98 | Not Active |  |
| COc1ccc(OC[C@H]2c3cccn3CCN2C(=O)c2cccc(C(F)(F)F)c2)cc1 | 460 | 1.26 | 1.26 | Not Active | 540 | Not Active | 58 (≈ 25 µg/mL) |
| COc1ccc(OCC2c3ccsc3CCN2C(=O)c2cccc(Cl)c2)cc1 (stereo not drawn) | 330 | 3.98 | 5.01 | Not Active | 340 | Not Active |  |
| COc1ccc(OCC2c3ccc(OC)cc3CC(=O)N2CCCN(C)C)cc1 (stereo not drawn) | 110 |  |  | Not Active | 96 | Not Active |  |
| COCCOCCN1C(=O)Cc2cc(OC)ccc2C1COc1ccc(OC)cc1 (stereo not drawn) | 98 |  |  | Not Active | 100 | Not Active |  |
| COc1ccc(OCC2c3sc(C)nc3CCN2C(=O)c2cccc(Cl)c2)cc1 (stereo not drawn) | 100 |  |  | Not Active | 100 | Not Active |  |
| COc1ccc(OCC2c3ccc(OC)cc3CC(=O)N2Cc2cccc(Cl)c2)cc1 (stereo not drawn) | 270 | 2 | 2.51 | Not Active | 330 | Not Active |  |
| COc1ccc(OCC2c3ccc(OC(C)C)cc3CCN2C(=O)c2cccc(C(F)(F)F)c2)cc1 (stereo not drawn) |  | 1.58 | 2.51 | Not Active |  | Not Active |  |
| COc1ccc(OC[C@H]2c3cccn3CC(=O)N2Cc2cccc(C(F)(F)F)c2)cc1 | 280 | 0.794 | 0.794 | Not Active | 330 | Not Active | 57 (≈ 24.5 µg/mL) |
| COc1ccc(OCC2c3cc(OC)c(OC)cc3CCN2C(=O)c2cccc(Cl)c2)s1 (stereo not drawn) | 100 |  |  | Not Active | 110 | Not Active |  |
| COc1ccc(OCC2c3cccn3CCN2C(=O)c2cccc(Cl)c2)cc1 (stereo not drawn) | 370 | 2.51 | 3.16 | Not Active | 370 | Not Active | 36 (≈ 14.3 µg/mL) |
| COc1cc2c(cc1OC)C(COC1CCOCC1)N(C(=O)c1cccc(C(F)(F)F)c1)CC2 (stereo not drawn) | 100 |  |  | Not Active | 95 | Not Active |  |
| COc1ccc(OCC2c3cnn(C)c3CCN2C(=O)c2cccc(Cl)c2)cc1 (stereo not drawn) | 210 |  |  | Not Active | 220 | Not Active |  |
| COc1cc2c(cc1OC)C(COc1cccnc1)N(C(=O)c1cccc(C(F)(F)F)c1)CC2 (stereo not drawn) | 90 |  |  | Not Active | 88 | Not Active |  |
| COc1ccc(OCC2c3sccc3CCN2C(=O)/C=C/C(F)(F)F)cc1 (stereo not drawn) | 290 | 12.6 | 15.8 | Not Active | 330 | Not Active |  |
| COc1cc2c(cc1OC)C(COc1ccccn1)N(C(=O)c1cccc(C(F)(F)F)c1)CC2 (stereo not drawn) | 96 |  |  | Not Active | 97 | Not Active |  |
| COc1ccc(OCC2c3ccccc3CCN2C(=O)c2cccc(Cl)c2)cc1 (stereo not drawn) | 260 | 6.31 | 7.94 | Not Active | 300 | Not Active |  |
| COc1ccc(OCC2c3cccn3CCN2C(=O)c2cccc(C(F)(F)F)c2)cc1 (stereo not drawn) | 380 | 1.58 | 2 | Not Active | 290 | Not Active | 58 (≈ 25 µg/mL) |
| COc1ccc(OCC2c3ccc(OCC(C)C)cc3CC(=O)N2Cc2cccc(Cl)c2)cc1 (stereo not drawn) | 280 | 0.398 | 0.631 | 130% | 370 | 130% |  |

| SMILES | %max [1] [%] | EC50 [2] [µM] | EC50 [3] [µM] | Activity [4] | %max [5] [%] | Activity [6] | solubility kinetic at 0.5 h [7] [µM] |
| --- | --- | --- | --- | --- | --- | --- | --- |
| COc1ccc(OCC2c3cccn3CC(=S)N2Cc2cccc(C(F)(F)F)c2)cc1 (stereo not drawn) | 120 |  |  | Not Active | 110 | Not Active |  |
| COc1ccc(OCC2c3ccc(OCC(C)C)cc3CCN2C(=O)c2cccc(Cl)c2)cc1 (stereo not drawn) |  | 1 | 1.26 | Not Active |  | Not Active |  |
| COc1ccc(OCC2c3ccsc3CCN2C(=S)c2cccc(Cl)c2)cc1 (stereo not drawn) | 97 |  |  | Not Active | 94 | Not Active |  |
| COc1ccc(OCC2c3ccc(OC(C)C)cc3CCN2C(=O)c2cccc(Cl)c2)cc1 (stereo not drawn) | 240 |  | 3.16 | Not Active | 250 | Not Active |  |
| COc1cc2c(cc1OC)C(COc1ncccn1)N(C(=O)c1cccc(C(F)(F)F)c1)CC2 (stereo not drawn) | 97 |  |  | Not Active | 95 | Not Active |  |
| COc1ccc(OC[C@@H]2c3cccn3CC(=O)N2Cc2cccc(C(F)(F)F)c2)cc1 | 84 |  |  | Not Active | 88 | Not Active | 57 (≈ 24.5 µg/mL) |
| COc1ccc(OCC2c3ccc(OC)cc3CC(=O)N2CCc2c[nH]c3ccccc23)cc1 (stereo not drawn) | 85 |  |  | Not Active | 85 | Not Active |  |
| COc1ccc(OC[C@@H]2c3cccn3CCN2C(=O)c2cccc(Cl)c2)cc1 | 98 |  |  | Not Active | 99 | Not Active | 36 (≈ 14.3 µg/mL) |
| COc1ccc(OC[C@@H]2c3cccn3CCN2C(=O)c2cccc(C(F)(F)F)c2)cc1 | 99 |  |  | Not Active | 98 | Not Active | 58 (≈ 25 µg/mL) |
| COc1ccc(OCC2c3ccc(OC(C)C)cc3CC(=O)N2Cc2cccc(Cl)c2)cc1 (stereo not drawn) | 350 | 0.398 | 0.501 | Not Active | 370 | Not Active |  |
| COc1ccc(OCC2c3sccc3CCN2C(=O)c2ccc(Cl)s2)cc1 (stereo not drawn) | 290 | 5.01 | 5.01 | Not Active | 400 | Not Active |  |
| COc1ccc(OCC2c3ccc(OC(C)C)cc3CC(=O)N2Cc2cccc(C(F)(F)F)c2)cc1 (stereo not drawn) | 280 | 0.398 | 0.631 | Not Active | 310 | Not Active |  |
| COc1cc2c(cc1OC)C(CO)N(C(=O)c1cccc(C(F)(F)F)c1)CC2 (stereo not drawn) | 98 |  |  | Not Active | 95 | Not Active |  |
| COc1ccc(OCC2c3cc(OC)c(OC)cc3CC(=O)N2Cc2cccc(Cl)c2)cc1 (stereo not drawn) | 270 | 5.01 | 10 | Not Active | 340 | Not Active |  |
| COc1ccc(OCC2c3occc3CCN2C(=O)c2cccc(Cl)c2)cc1 (stereo not drawn) | 340 | 6.31 | 7.94 | Not Active | 470 | Not Active |  |
| COc1ccc(OCC2c3ccc(OC)cc3CC(=O)N2CCCC(F)(F)F)cc1 (stereo not drawn) | 290 | 7.94 | 20 | Not Active | 450 | Not Active |  |
| CCCN1C(=O)Cc2cc(OC)ccc2C1COc1ccc(OC)cc1 (stereo not drawn) | 97 |  |  | Not Active | 94 | Not Active |  |
| COc1ccc(OCC2c3cc(OC)c(OC)cc3CCN2C(=O)c2cccc(C(F)(F)F)c2)cc1 (stereo not drawn) |  |  |  | Not Active |  | Not Active |  |
| COc1ccc(OCC2c3ccc(OC(C)C)cc3CCN2C(=O)c2cccc(F)c2)cc1 (stereo not drawn) |  |  | 7.94 | Not Active |  | Not Active |  |

Reference: ChEMBL document CHEMBL4627400, “Discovery of Dihydropyrrolo[1,2-a]pyrazin-3(4H)-one-Based Second-Generation GluN2C- and GluN2D-Selective Positive Allosteric Modulators (PAMs) of the N-Methyl-d-Aspartate (NMDA) Receptor” (J Med Chem, 2020)
